Assay outcomes (PubChem)
Most compounds without a hit are left out; they make up all but 1.3% or so of the library.
MT1-MMP act inh: blockers of MT1-MMP proenzyme processing, primary screen, HT1080 RFP-PRO-GFP cells, GFP/RFP fluorescence; Matrix metalloproteinase-14 (Homo sapiens), P50281; GFP/RFP ratio fluorescence, overnight; percent of plate control window, DMSO zero; GFP/RFP ratio change, % at 20 µM; hit rate 0.061% among 360,000; AID 651647, 2012;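 active means GFP/RFP ratio change of at least 30% with cell ATP level not reduced by more than half and red fluorescence within 50% of control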
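Assay system: RFP-PRO-GFP reporter HT1080 cells; read-out basis: GFP/RFP fluorescence ratio; benchmarks: DMSO wells and RFP-L50D-GFP cells; doses: 20 µM single dose, 1% DMSO; schedule: overnight cell settling, then overnight compound exposure, 37 °C, 5% CO2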
ANO1 activ: TMEM16A chloride channel activators or potentiators, primary screen, cell-based, HTS; HEK293 TMEM16A/YFP-H148Q/I152L, iodide quench fluorescence; active compounds read low; AID 623877, 2012; Anoctamin-1 (Mus musculus), Q8BHY3; B-score at 10 µM; hit rate 0.3% among 340,000;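 active means fluorescence-ratio B-score plate-corrected deviation score at least 3 library SD below zero, with starting fluorescence score within 5 deviations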;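 further: channel opened by trigger with iodide after compound preincubation; score built on the fluorescence ratio of max minus min over baseline; more negative score means more quench and so TMEM16A activation or potentiation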
Target sequence (Q8BHY3 whole entry, looked up): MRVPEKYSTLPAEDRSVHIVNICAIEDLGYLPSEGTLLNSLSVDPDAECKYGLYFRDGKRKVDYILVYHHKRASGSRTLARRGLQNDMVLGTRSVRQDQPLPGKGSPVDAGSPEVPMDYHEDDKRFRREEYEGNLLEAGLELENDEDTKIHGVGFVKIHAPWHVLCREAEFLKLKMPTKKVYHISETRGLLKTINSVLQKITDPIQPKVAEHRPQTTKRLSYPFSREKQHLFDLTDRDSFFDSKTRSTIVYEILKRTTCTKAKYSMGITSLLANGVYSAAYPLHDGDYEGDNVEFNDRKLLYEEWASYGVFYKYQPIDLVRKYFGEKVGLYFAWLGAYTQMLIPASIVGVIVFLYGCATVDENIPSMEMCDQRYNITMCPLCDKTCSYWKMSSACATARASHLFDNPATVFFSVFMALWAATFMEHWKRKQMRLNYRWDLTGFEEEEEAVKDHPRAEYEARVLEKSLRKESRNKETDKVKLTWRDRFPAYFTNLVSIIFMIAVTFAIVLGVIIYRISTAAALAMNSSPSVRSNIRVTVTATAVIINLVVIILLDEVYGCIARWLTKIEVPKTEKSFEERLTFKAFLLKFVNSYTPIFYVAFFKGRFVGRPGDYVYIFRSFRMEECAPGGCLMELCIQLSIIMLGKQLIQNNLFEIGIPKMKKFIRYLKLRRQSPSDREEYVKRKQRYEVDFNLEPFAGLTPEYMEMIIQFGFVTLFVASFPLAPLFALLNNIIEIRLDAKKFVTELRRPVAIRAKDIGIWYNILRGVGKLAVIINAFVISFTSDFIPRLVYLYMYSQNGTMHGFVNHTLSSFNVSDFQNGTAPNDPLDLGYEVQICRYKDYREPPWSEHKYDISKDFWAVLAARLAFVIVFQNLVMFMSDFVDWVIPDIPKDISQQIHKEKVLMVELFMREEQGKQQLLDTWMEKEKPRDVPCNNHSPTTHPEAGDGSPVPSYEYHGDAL
ANO1 block: TMEM16A chloride channel inhibitors, primary screen, cell-based, HTS; AID 588511, 2011; HEK293 TMEM16A/YFP iodide influx fluorescence, ionomycin; normalized B-score (activity score, 25-100; higher = stronger inhibition) at 10 µM; hit rate 1.2% among 310,000;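 active means ratio plate-corrected score three or more library SD toward inhibition, starting fluorescence score within five deviations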;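 further: score derived from kinetic fluorescence span divided by baseline fluorescence per well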
DAGLB inhibitor: DAGLB lipase inhibitors, primary screen, biochemical, fluorescence, HTS | inhibition, % at 5.17 µM | hit rate 0.059% among 340,000 | Diacylglycerol lipase-beta (Homo sapiens), Q8NCG7 | AID 504411, 2011 | HEK293T DAGLB membrane lysate, EnzChek fluorogenic substrate; in the data active means inhibition above about 34%;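 further: 0% = enzyme with vehicle and 100% = wells lacking enzyme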
TMEM16A reconf: TMEM16A chloride channel inhibitors, confirmation, cell-based, re-confirmation; HEK293 TMEM16A/YFP-H148Q, iodide quench fluorescence; ionomycin added to raise cell calcium; shares compounds with ANO1 block; hit rate 39% among 2,300; AID 652189, 2013; inhibition, % at 10 µM;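 active means mean duplicate percent inhibition, scaled so buffer wells are 0 and the reference blocker 100, over three buffer SD above buffer mean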
TMEM16A Ca cntr: calcium mobilization in TMEM16A/YFP HEK293 cells, confirmation, counter-screen for TMEM16A inhibitor project. hit rate 2% among 2,300. shares compounds with ANO1 block. Fluo4 calcium mobilization. calcium response (% of ionomycin), % at 10 µM;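 active means duplicate-averaged calcium signal over 20% of the ionomycin maximum, relative to buffer baseline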;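 further: each well's signal is peak minus trough fluorescence divided by its pre-addition baseline; 0% = buffer wells and 100% = ionomycin wells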
Parental YFP cnt: iodide YFP quench changes in parental YFP-HEK293, counter-screen for TMEM16A inhibitor project, cell-based; shares compounds with ANO1 block; ionomycin; YFP ratio F(max-min)/F0 at 10 µM; 2,300 tested, under 10 active;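 active means yellow fluorescent protein signal ratio exceeding the buffer control mean by over 5 SD of those controls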;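 further: ratio is mean of duplicate wells from kinetic YFP trace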
ClC-1 inh: ClC-1 chloride channel inhibition, selectivity assay for TMEM16A inhibitor project, cell-based, voltage-dependent ClC-1; CHO ClC-1-YFP, iodide influx fluorescence quench; iodide control reads 0, buffer control 100; shares compounds with ANO1 block; AID 652236, 2013; 2,300 tested, under 10 active; ratio percent, % at 10 µM;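 active means duplicate-mean ratio percent above the mean of iodide-only control wells, which defines zero, plus 5 of their SD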;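 further: higher percent means stronger block of ClC-1 iodide influx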
The depositor's hits bear a star; i = inactive; x = not tested or not shown.

SMILES | MT1-MMP act inh | ANO1 activ | ANO1 block | DAGLB inhibitor | TMEM16A reconf | TMEM16A Ca cntr | Parental YFP cnt | ClC-1 inh
CN(CC(CC(=O)Nc1nncs1)c1ccccc1)S(=O)(=O)c1ccc(Br)cc1 (stereo not given) | 2 | i | 100* | 3 | i | i | -0.96 | -12
C/C(=C\C(=O)c1ccc(C)cc1)NCc1ccc(F)cc1 | -6 | i | 100* | -6 | i | i | -1 | -19
CCOc1ccccc1Oc1cn[nH]c1-c1ccc(O)cc1O | -2 | i | i | -1 | x | x | x | x
Cc1cc(C)c(C#N)c(SCc2ccccc2)n1 | -1 | i | 25* | -11 | i | i | -1.1 | -10
CC1=C(c2ccc(C)cc2)S(=O)(=O)N(CC(=O)O)C1=O | 4 | i | 25* | 0 | i | i | -1.1 | -14
CCOc1ccc(NC(=O)NCCCn2c(C)nc3cc(C)c(C)cc32)cc1 | 2 | i | i | 1 | x | x | x | x
CCOC(=O)c1c(NC(=O)CSc2nnc(Cc3ccccc3)o2)sc(C(C)=O)c1C | -6 | i | 25* | 0 | 16%* | i | -1.3 | -21
COc1ccc(C)cc1NC(=O)CSc1nnc(-c2ccc(Br)cc2)o1 | 3 | i | 100* | -6 | i | i | -0.92 | -24
O=C(COC(=O)CNC(=O)c1ccccc1Cl)NC1CC1 | 2 | i | x | -1 | x | x | x | x
Cc1sc(NC(=O)CSc2nnc3scc(-c4ccccc4)n23)c(C#N)c1C | -7 | i | 25* | 1 | i | i | -1.1 | -8
Clc1ccc(OCc2nnc(SCc3nc4ccccc4[nH]3)n2Cc2ccco2)cc1 | -4 | i | 25* | 5 | i | i | -1.1 | -18
O=C(Nc1cccnc1)c1ccc(Cl)c(S(=O)(=O)N2CCc3ccccc32)c1 | 1 | i | 100* | -1 | 18%* | i | -0.96 | -5
COc1nnc(-c2ccc(C)c(S(=O)(=O)NC(C)C)c2)c2ccccc12 | 0 | i | i | 0 | x | x | x | x
Cc1ccc2nc(SCc3nc4c(cnn4-c4ccccc4)c(=O)[nH]3)[nH]c2c1 | -5 | i | 25* | 0 | i | i | -0.92 | -4
Nc1c(C(=O)c2ccccc2)sc2nsc(SCCN3CCCC3)c12 | -147 | i | i | -8 | i | i | -0.96 | -12
C[N+](C)(C)CCN1C(=O)c2ccccc2C1=O | 6 | x | x | x | x | x | x | x
CC1(C)CC(=O)C2=C(C1)NC(SCC(=O)Nc1ccccc1)=C(C#N)C21CCCCC1 | 0 | i | i | -26 | x | x | x | x
Cc1ccccc1C1C(C#N)=C2N=C(N)c3c(sc4c3CCCCC4)N2C2=C1C(=O)CC(C)(C)C2 (stereo not given) | -232 | i | i | -3 | i | i | -1.1 | 0
Cc1cc(/C=C2/C(=N)N3C(=NC2=O)SN=C3S(C)(=O)=O)c(C)n1-c1ccc(F)cc1 | -4 | i | i | 11 | x | x | x | x
COc1ccc(C)cc1NC(=O)c1ccccc1NS(=O)(=O)c1ccc(Cl)s1 | 4 | i | 100* | 28 | 48%* | i | -1 | -13
O=C(c1ccc2ccccc2c1)C1CCCN(S(=O)(=O)c2cccnc2)C1 (stereo not given) | 7 | i | 100* | 0 | 18%* | i | -0.89 | -16
O=C(Nc1cccc(S(=O)(=O)c2cccc(NC(=O)c3ccco3)c2)c1)c1ccco1 | 0 | i | 25* | -1 | 20%* | i | -0.91 | -14
O=C(Nc1ccc(Cl)c(Cl)c1)c1ccc(Cl)c(Cl)c1 | -4 | i | i | -14 | x | x | x | x
CSc1ccccc1C(=O)NCC1CCCO1 (stereo not given) | 5 | i | 100* | 0 | i | i | -0.99 | -12
Cc1ccc(NC(=S)NNC(=O)c2cccc([N+](=O)[O-])c2)cc1Cl | 0 | i | 25* | 14 | 24%* | i | -1.1 | -18
SMILES | MT1-MMP act inh | ANO1 activ | ANO1 block | DAGLB inhibitor | TMEM16A reconf | TMEM16A Ca cntr | Parental YFP cnt | ClC-1 inh
O=C(CSc1nccn1Cc1ccccc1)Nc1nccs1 | 6 | i | 25* | 1 | i | i | -1 | -12
O=C(O)C(Cc1ccccc1[N+](=O)[O-])N1C(=O)c2ccccc2C1=O (stereo not given) | 1 | i | x | 0 | x | x | x | x
Cc1ccc(OCC(=O)Nc2ccncc2)c(C)c1 | 0 | i | 25* | 0 | i | i | -1.3 | -10
NNS(=O)(=O)c1ccc(N2CCCC2=O)c([N+](=O)[O-])c1 | -3 | i | i | 0 | x | x | x | x
Cc1ccc(/C=C/C(=O)NCCc2cccc(Cl)c2)o1 | -3 | i | i | 1 | x | x | x | x
CCn1c(SCC(=O)N2CCOCC2)nc2oc3c(Cl)cc(Cl)cc3c(=O)c2c1=O | x | x | i | x | 32%* | i | -0.31 | 10
CC[n+]1c(/C=C/C=C/N(C(C)=O)c2ccccc2)sc2cc(OC)ccc21 | x | x | i | x | x | x | x | x
Cc1cc(Cl)ccc1OCC(=O)Nc1ccccc1N1CCOCC1 | 15 | i | 100* | -11 | 22%* | i | -0.99 | -15
COc1ccc2nc(-c3ccccc3)nc(SC)c2c1 | -1 | i | x | -14 | x | x | x | x
CC/C(=N\NC(=O)c1ccncc1)C12CC3CC(CC(C3)C1)C2 | 0 | i | i | -1 | x | x | x | x
O=C1C(NS(=O)(=O)c2ccccc2)=C(N2CCN(c3ccc(F)cc3)CC2)C(=O)c2ccccc21 | 14 | i | i | 27 | x | x | x | x
CC(=O)c1ccc(OC2(C)CCN(Cc3csc4ccccc34)C2)cc1 (stereo not given) | 1 | x | x | x | x | x | x | x
O=C1C=C(OCCF)CC(c2ccc(Br)cc2)O1 (stereo not given) | 5 | x | x | x | x | x | x | x
O=C(c1cc2c(s1)CCCC2)N1CCN(S(=O)(=O)c2ccccc2)CC1 | 2 | i | i | 0 | x | x | x | x
Cc1nn(C(=O)c2ccc3c(c2)OCO3)c(N)c1-c1ccccc1 | 5 | i | 100* | -17 | i | i | -1 | -2
